M18AAP inhibitor – blocks P. falciparum M18 aspartyl aminopeptidase. recombinant PfM18AAP, H-Glu-NHMec fluorogenic cleavage. inhibition, % at 7.35 µM. actives 1.2% (n = 290,000);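 active means inhibition above the campaign mean inhibition over all tested compounds plus 3 SD, cut at about 28% in these data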;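 further: 0% = plate median of test compound wells and 100% = 2 mM ZnCl2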
CHOP UPR activ – apoptotic UPR (CHOP) activation | activation, % at 10 µM | AID 449763 | actives 0.34% (n = 330,000) | CHO-CHOP luciferase reporter, luminescence; percent of tunicamycin response over DMSO baseline;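 active means at 10 µM dose, activation of 40% or more, normalized to positive control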;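 further: 100% = tunicamycin at 10 µg/mL and 0% = DMSO alone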
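Material: CHO-CHOP cells, stable luciferase reporter of PERK-eIF2a-CHOP signalling; quantity: 500 reporter cells seeded per well; buffer or medium: F12 medium containing 10% fetal bovine serum; compound: one dose, 10 µM in 0.5% DMSO; incubation: 6 h compound treatment, 37 °C; measured by: Steady-Glo luciferase luminescence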
UPR XBP1 act – adaptive UPR (XBP1) activation | CHO-XBP1 luciferase reporter, IRE1-XBP1 UPR activation, luminescence; percent of tunicamycin response, DMSO as zero | AID 463104 | actives 0.33% (n = 330,000) | activation, % at 20 µM;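 active means versus positive control, 20 µM dose yields 30% or more activation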;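 further: 100% = tunicamycin at 10 µg/mL and 0% = DMSO only wells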
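Test system: CHO-XBP1 luciferase reporter cells | Buffer or medium: Serum-containing F12 medium, 10% FBS | Schedule: 6 h compound exposure at 37 °C, 5% CO2 | Detection: Steady-Glo luciferase glow luminescence, 10 min after reagent addition | Read-out basis: Activation, % of tunicamycin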
p97 ATPase inh – human p97 ATPase inhibition; P55072; recombinant p97 ATPase, Kinase-Glo ATP luminescence, 3 h; inhibition, % at 8 µM; actives 0.42% (n = 220,000); AID 1481; in the data active means inhibition above about 15%;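 further: 0% = DMSO vehicle and 100% = wells lacking enzyme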
Target sequence (P55072 whole entry, looked up): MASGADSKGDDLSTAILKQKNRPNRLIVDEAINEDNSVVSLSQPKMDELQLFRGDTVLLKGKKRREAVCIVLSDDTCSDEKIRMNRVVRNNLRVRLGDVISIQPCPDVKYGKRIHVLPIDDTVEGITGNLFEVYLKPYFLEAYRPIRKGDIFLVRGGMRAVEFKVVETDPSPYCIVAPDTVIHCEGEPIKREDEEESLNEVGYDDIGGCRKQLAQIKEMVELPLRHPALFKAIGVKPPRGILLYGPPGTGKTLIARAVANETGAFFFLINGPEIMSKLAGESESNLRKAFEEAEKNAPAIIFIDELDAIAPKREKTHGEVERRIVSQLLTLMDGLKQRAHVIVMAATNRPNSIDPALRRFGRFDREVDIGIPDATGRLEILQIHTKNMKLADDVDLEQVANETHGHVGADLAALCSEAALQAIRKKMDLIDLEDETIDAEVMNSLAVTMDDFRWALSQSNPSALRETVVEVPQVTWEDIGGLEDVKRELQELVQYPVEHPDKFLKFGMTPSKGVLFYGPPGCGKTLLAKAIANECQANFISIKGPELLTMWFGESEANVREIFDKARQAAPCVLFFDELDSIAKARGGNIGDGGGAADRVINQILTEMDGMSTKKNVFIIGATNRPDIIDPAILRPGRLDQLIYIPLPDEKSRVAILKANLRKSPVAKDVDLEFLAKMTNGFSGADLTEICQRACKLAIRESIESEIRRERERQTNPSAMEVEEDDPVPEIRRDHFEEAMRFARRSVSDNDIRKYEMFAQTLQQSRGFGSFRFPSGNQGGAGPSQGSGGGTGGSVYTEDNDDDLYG
NS3 helicase inh – inhibitors of Hepatitis C virus NS3 helicase. NS3 helicase DNA unwinding, Cy5 molecular beacon fluorescence. inhibition, % at 10.9 µM. actives 0.56% (n = 290,000). AID 1800;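 active means inhibition above the mean of all tested compounds plus 3 SD, set per campaign, cut at about 35% in these data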;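 further: 0% = DMSO wells and 100% = thioflavine S control wells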
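Measured by: Cy5 fluorescence, 0 and 60 min reads / Assay system: NS3 helicase fragment of HCV / Control set: low DMSO, high thioflavine S at 110 µM / Times: 1 h reaction at 25 °C, ATP-initiated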
CHOP inh – inhibitors of CHOP induction in ER stress response | actives 3.8% (n = 220,000) | inhibition, % at 10 µM | CHO-K1 CHOP-promoter luciferase, tunicamycin-induced, 15-18 h;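 active means compounds that reduced the stress-induced luciferase reporter signal by more than about 70% of percent inhibition, limit read from the data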;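 further: 0% = tunicamycin plus vehicle and 100% = wells without tunicamycin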
* = called active by the depositor; x = no result given. Sampled rows, rich in hits. Any-hit rate of the full collection: about 4.5%.

SMILES | M18AAP inhibitor | CHOP UPR activ | UPR XBP1 act | p97 ATPase inh | NS3 helicase inh | CHOP inh
N#Cc1ccc(CN2CCN(C(=O)C3CC(=O)N(c4ccccc4F)C3)CC2)cc1 (configuration not stated) | x | 0.9 | -1.8 | x | x | x
O=C(Nc1ccc2cn[nH]c2c1)c1c(Cl)cccc1Cl | -0.6 | -1.8 | 1.7 | -3.3 | -3.3 | 42.7
CC(C)n1c(SCC(=O)NCc2ccco2)nnc1C1CC1 | 28.1* | -0.9 | -9.7 | x | 33.5 | x
O=C1c2ccccc2C(=O)C2OC12 (configuration not stated) | 28.8* | 66.4* | -2.8 | x | -6.1 | x
Cc1cccc(NC(=S)Nc2cccc(C)n2)n1 | -5.5 | -1.8 | -0.7 | 4.1 | 15.5 | -16.6
COC(=O)C1=C2SC(C)C(=O)N2C(N)=C(C#N)C1c1ccc(OC)c(OC)c1 (configuration not stated) | 29.8* | -1.8 | -0.1 | -1.9 | 15.5 | 25.0
COc1ccc(C2=Nn3c(nnc3C(F)(F)F)SC2)cc1 | -9.3 | 2.2 | 4.1 | x | 0.7 | x
CCn1c(SCC(=O)NNC(=O)c2ccc(C)cc2)nnc1C1CC1 | 1.2 | -0.7 | -0.5 | x | -4.4 | x
C/C(=N/NS(=O)(=O)c1ccc(Cl)cc1)c1ccncc1 | 3.9 | 2.0 | -2.6 | x | -6.6 | x
CC(C)(C)c1ccc(C(=O)NCC(=O)N2CCC3(CC2)NCCc2[nH]cnc23)cc1 | -2.4 | -0.1 | -4.8 | x | -6.9 | x
Cc1cccc(-c2noc(CSc3ccccc3)n2)c1 | 6.1 | 3.6 | -0.4 | 3.3 | -11.6 | 70.5*
O=c1oc2ccc(NS(=O)(=O)c3cccc4cccnc34)cc2s1 | 31.4* | 1.4 | -3.4 | x | 3.4 | x
O=C(CN1CCCc2ccccc21)Nc1cccc(S(=O)(=O)N2CCOCC2)c1 | x | 1.1 | -0.4 | x | x | x
CCn1c(=O)c2c(nc(SCC(=O)N3CCC(C)CC3)n2C)n(C)c1=O | 0.6 | 3.1 | -6.7 | x | -0.4 | x
CCOc1cc(/C=C(/C#N)c2nc3ccccc3[nH]2)ccc1Oc1ccc([N+](=O)[O-])cn1 | 2.5 | 10.3 | -0.2 | 3.0 | 3.0 | 66.0
C=CCOc1ccc(C(=O)Nc2ncn[nH]2)cc1 | 11.6 | -0.7 | -4.4 | x | -2.4 | x
COc1ccccc1C#Cc1ccc2c(=O)c3ccccc3n(C)c2c1 | 29.6* | 5.9 | 2.0 | x | 19.7 | x
CCOc1cc(/C=C2\C(=N)N3N=C(S(C)(=O)=O)SC3=NC2=O)ccc1OCCOc1cccc(OC)c1 | 0.5 | -1.4 | -3.6 | x | -6.3 | x
O=C(Cc1cccc2ccccc12)N/N=C/c1ccc(F)cc1 | -3.3 | 0.0 | -3.6 | 1.5 | -12.5 | 74.2*
Cc1ccc(N(CC(=O)NCc2ccco2)C(=O)CCC(=O)Nc2nccs2)cc1 | -3.6 | -1.2 | 0.0 | 3.8 | 1.0 | 10.8
CCOc1ccc(-c2nc(C#N)c(NCc3ccc4c(c3)OCO4)o2)cc1 | -4.0 | 1.8 | 4.9 | -5.3 | 8.4 | 78.2*
COc1ccc(-c2[nH]ncc2-c2ccc(Cl)cc2)c(O)c1 | -4.5 | -1.0 | -1.1 | -1.9 | -17.6 | 85.7*
Cc1cc(C)c(S(=O)(=O)NCc2ccc3c(c2)cc(C)n3C)c(C)c1 | 5.1 | -1.0 | -0.7 | -3.0 | -9.7 | 70.9*
Brc1ccc2ncnc(NCc3ccccc3)c2c1 | -7.6 | 0.4 | -1.2 | 4.1 | 9.7 | 86.6*
Cc1nn(C)c(Nc2ccc(Br)cc2)c1Br | 5.9 | 0.1 | -1.3 | 1.8 | -8.8 | 74.5*
SMILES | M18AAP inhibitor | CHOP UPR activ | UPR XBP1 act | p97 ATPase inh | NS3 helicase inh | CHOP inh
O=C(Oc1c(Cl)cc(Cl)c2cccnc12)c1cccc([N+](=O)[O-])c1 | 2.3 | -0.1 | 6.8 | 3.3 | 0.4 | 96.8*
Cc1ccc(N(CC(O)Cn2c3ccccc3c3ccccc32)S(C)(=O)=O)cc1 (configuration not stated) | 11.4 | 1.1 | -2.9 | 4.3 | -15.2 | 83.0*
CC(C)(C)C1CCC(OC(=O)c2ccncc2)CC1 (configuration not stated) | -8.4 | 1.7 | -1.7 | 2.4 | -2.6 | 74.3*
Cc1ccccc1Cn1c(=N)n(CC(=O)c2ccc([N+](=O)[O-])cc2)c2ccccc21 | 3.4 | x | x | 2.9 | -3.5 | 83.5*
COc1ccc(C2NC(c3ccc(OC)cc3)C(c3ccccc3)C(=O)C2c2ccccc2)cc1 (configuration not stated) | -13.3 | 12.0 | -1.3 | 1.6 | -3.4 | 18.8
CN(c1ccc(C(=O)N2CCCCC2)cc1)S(C)(=O)=O | 1.0 | -2.2 | -3.5 | 5.9 | -0.4 | 79.1*
COc1ccccc1C(C)NC(=O)c1ccc(NC(=O)CC2SC(N3CCCC3)=NC2=O)cc1 (configuration not stated) | x | -1.0 | 0.9 | x | x | x
CCCCOC(=O)c1nc(Cl)c(Cl)c(N)c1Cl | -10.4 | 4.4 | -0.1 | 0.1 | 10.0 | 5.7
CCOC(=O)c1c(C)[nH]c(C(=O)OC(C)C(=O)NC2CCCCC2C)c1C (configuration not stated) | x | 1.6 | -1.3 | x | x | x
O=S(=O)(NCCN1CCOCC1)c1cc(Cl)c(Cl)cc1Cl | -10.4 | 3.6 | -3.2 | x | -2.0 | x
Cc1ccc(C(=O)Nc2nnc(CC(=O)N/N=C/c3ccncc3)s2)cc1 | 4.9 | 1.6 | 0.6 | -5.0 | 0.8 | 49.5
Cc1ccc(-n2nc(C)c3c(C)c(CCC(=O)NCc4ccccc4)c(C)nc32)cc1 | 0.4 | -1.8 | -0.4 | -0.2 | -7.5 | 70.2*
CC(C)[C@H](NC(=O)c1ccccc1Cl)C(=O)Nc1ccc(S(=O)(=O)Nc2nccs2)cc1 | x | 1.0 | -3.4 | x | x | x
COC(=O)c1sc(N2CCN(c3ccc(Cl)cc3)CC2)nc1N | 1.4 | -0.5 | 1.0 | -1.6 | 4.7 | 8.8
CCCn1c(N)c(C(=O)CN2CCN(S(=O)(=O)c3cccc(Cl)c3)CC2)c(=O)[nH]c1=O | x | -2.0 | 1.9 | x | x | x
COc1ccc2oc(C(=O)OC/C(O)=C(\C#N)c3nc4ccccc4[nH]3)c(C)c2c1 | -4.1 | -1.5 | -0.3 | 9.3 | 12.6 | 95.2*
Cc1ccc(-n2nnnc2C(Cl)(Cl)c2nnnn2-c2ccc(C)cc2)cc1 | 3.6 | 4.7 | -4.0 | 3.6 | -2.4 | 80.2*
Oc1ccc(N=Nc2c(O)ccc3ccccc23)cc1 | -0.4 | 0.3 | 6.4 | -6.1 | 9.0 | 92.3*
O=C(Nc1cccc(C(=O)N2CCCc3ccccc32)c1)c1ccccc1 | 5.1 | 1.6 | -3.1 | x | 13.4 | x
O=C(Cc1cccs1)NNC(=S)NCc1ccc(Cl)cc1 | 24.9 | -2.1 | -0.6 | -0.5 | -1.1 | -5.6
COc1cccc(C(=O)c2sc(NC(C)C)nc2N)c1 | 4.1 | -2.7 | -3.7 | 4.3 | -0.5 | 91.3*

Source: PubChem (several laboratories)
